Results as given in paper PMC2233693 (The Journal of General Physiology, 2000).
Changes are numbered by the printed parent chain. Where two headings read alike, the source gives them in different places.

Experiments:
Format in all cases: biochemical
[1] = target: T1, wild-type bovine olfactory CNG channel (α3 subunit) (Bos taurus, UniProt Q03041); test: Divalent cation permeation, outside-out patches in bi-ionic conditions; conditions: for reversal potential, V rev: internal Na
T1 sequence (Q03041 1-663): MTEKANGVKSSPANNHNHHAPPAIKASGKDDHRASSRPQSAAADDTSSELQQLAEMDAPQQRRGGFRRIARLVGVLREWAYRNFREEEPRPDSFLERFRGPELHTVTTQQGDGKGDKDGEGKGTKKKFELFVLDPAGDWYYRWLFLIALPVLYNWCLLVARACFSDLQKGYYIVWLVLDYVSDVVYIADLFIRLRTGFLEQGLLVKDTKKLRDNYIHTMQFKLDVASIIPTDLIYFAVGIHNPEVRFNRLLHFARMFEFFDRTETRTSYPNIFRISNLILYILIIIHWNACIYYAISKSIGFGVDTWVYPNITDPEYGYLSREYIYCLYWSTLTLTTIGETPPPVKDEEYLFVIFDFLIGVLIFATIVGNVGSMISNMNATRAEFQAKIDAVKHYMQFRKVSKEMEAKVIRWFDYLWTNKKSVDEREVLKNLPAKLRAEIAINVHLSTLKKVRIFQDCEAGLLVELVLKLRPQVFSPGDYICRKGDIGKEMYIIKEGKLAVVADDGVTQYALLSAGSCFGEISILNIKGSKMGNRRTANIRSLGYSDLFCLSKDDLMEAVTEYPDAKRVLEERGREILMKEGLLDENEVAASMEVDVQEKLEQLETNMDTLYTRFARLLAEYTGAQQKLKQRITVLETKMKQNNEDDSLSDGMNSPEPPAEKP
How it was run: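 Outside-out oocyte patches; the pipette held 1 mM cGMP and 110 mM NaCl. External 110 mM NaCl was replaced by 73.3 mM CaCl2 or MgCl2. From a 0 mV holding potential, 150-ms steps were given from −80 to +80 mV in 20-mV increments. I_Ca/I_Na was taken at −80 mV, and reversal potential under bi-ionic conditions (internal Na+, external divalent); mean ± SD.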

[2] = target: T1, wild-type bovine olfactory CNG channel (α3 subunit)
[3] = target: T2, E340N^‡ mutant bovine olfactory CNG channel (Bos taurus, UniProt Q03041, E340Q); test: Blockage of macroscopic current by external Ca2+ or Mg2+, outside-out patches
T2 sequence (Q03041 1-663 E340Q): T1 sequence (Q03041 1-663) with E340Q
How it was run: (§1)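 Xenopus oocytes injected with wild-type or mutant channel mRNA; outside-out patches with 100 μM cGMP in the pipette. Bath: 110 mM NaCl, 2 mM EDTA, 10 mM HEPES, pH 7.4, plus Ca2+ (NTA-buffered) or Mg2+ (EDTA-buffered); unbuffered above 0.1 mM. Five 1-s ramps (−80 to +80 mV) averaged, leak subtracted. Current normalised to divalent-free current at the same voltage, Hill-fitted per patch; Ki and n given as mean ± SD.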

[4] = target: T1, wild-type bovine olfactory CNG channel (α3 subunit); test: as above; conditions: for Ki: mean ± SD
How it was run: as §1

[5] = target: T3, E340N mutant bovine olfactory CNG channel (Bos taurus, UniProt Q03041, E340N); test: as above; conditions: for Ki: mean ± SD
T3 sequence (Q03041 1-663 E340N): T1 sequence (Q03041 1-663) with E340N
How it was run: as §1

[6] = external Mg2+, −80 mV, one experiment

Q: How did the “reversal potential, V rev” value ([1]; external Ca2+) turn out when `[Ca+2]` [Ca^2+] was run?
A: 25 ± 6 mV

Q: And the “I Ca/I Na” value ([1]; −80 mV, external 73.3 mM CaCl2 vs 110 mM NaCl)?
A: 0.049 ± 0.004

Q: And the “effect of external Ca2+ on K 1/2 for cAMP or cGMP” value ([2]; 1 mM Ca2+ in the patch pipette)?
A: did not significantly affect K 1/2

Q: What about the “n, Hill coefficient of blockage” value ([3]; external Ca2+, +80 mV) of the same molecule?
A: 0.5 ± 0.2

Q: And the Ki ([3]; external Ca2+, +80 mV, mean ± SD)?
A: 19000 ± 12000 µM

Q: What about the “n, Hill coefficient of blockage” value ([3]; external Ca2+, −80 mV) of the same molecule?
A: 0.4 ± 0.2

Q: And the Ki ([3]; external Ca2+, −80 mV, mean ± SD)?
A: 2100 ± 600 µM

Q: And the “n, Hill coefficient of blockage” value ([4]; external Ca2+, +80 mV)?
A: 0.9 ± 0.1

Q: What about the Ki ([4]; external Ca2+, +80 mV) of the same molecule?
A: 383 ± 145 µM

Q: What about the “n, Hill coefficient of blockage” value ([4]; external Ca2+, −80 mV) of the same molecule?
A: 1.3 ± 0.4

Q: And the Ki ([4]; external Ca2+, −80 mV)?
A: 47 ± 21 µM

Q: What about the “n, Hill coefficient of blockage” value ([5]; external Ca2+, +80 mV) of the same molecule?
A: 0.6 ± 0.2

Q: And the Ki ([5]; external Ca2+, +80 mV)?
A: 29000 ± 6000 µM

Q: What about the “n, Hill coefficient of blockage” value ([5]; external Ca2+, −80 mV) of the same molecule?
A: 0.6 ± 0.1

Q: And the Ki ([5]; external Ca2+, −80 mV)?
A: 6500 ± 4000 µM

Q: Which results are given for `[Mg+2]` [Mg^2+]?
A: reversal potential, V rev ([1]; external Mg2+): 45 ± 7 mV; n, Hill coefficient of blockage ([3]; external Mg2+, +80 mV, one experiment): 0.3; Ki [3, 6]: 3400 µM; n, Hill coefficient of blockage [3, 6]: 0.5; n, Hill coefficient of blockage ([4]; external Mg2+, +80 mV): 1.0 ± 0.1; Ki ([4]; external Mg2+, +80 mV): 920 ± 640 µM; n, Hill coefficient of blockage ([4]; external Mg2+, −80 mV): 1.2 ± 0.2; Ki ([4]; external Mg2+, −80 mV): 70 ± 34 µM; n, Hill coefficient of blockage ([5]; external Mg2+, +80 mV): 0.6 ± 0.1; Ki ([5]; external Mg2+, +80 mV): 50000 ± 3600 µM; n, Hill coefficient of blockage ([5]; external Mg2+, −80 mV): 0.6 ± 0.1; Ki ([5]; external Mg2+, −80 mV): 17000 ± 7200 µM

Q: For `Nc1nc2c(ncn2[C@@H]2O[C@@H]3COP(=O)(O)O[C@H]3[C@H]2O)c(=O)[nH]1` [cGMP], which “n(−80 mV), Hill coefficient” value ([2]; cGMP) is on record?
A: 2.7 ± 0.2

Q: What about the “I(−80 mV)/I(+80 mV)” value ([2]; cGMP-gated current) of the same molecule?
A: 1.11 ± 0.03

Q: What about the EC50 ([2]; read-out: K 1/2, cGMP, +80 mV) of the same molecule?
A: 2.6 ± 0.6 µM

Q: And the EC50 ([2]; read-out: K 1/2, cGMP, −80 mV)?
A: 2.5 ± 0.5 µM

Q: What about the EC50 ([2]; read-out: K 1/2,cG, −80 mV, single patch, Fig. 1 fit) of the same molecule?
A: 3.2 µM

Q: What about the “n cG” value ([2]; −80 mV, single patch, Fig. 1 fit) of the same molecule?
A: 2.7
